In data set [1] the test system is BV-2. Nature of the data set: Cytotoxicity against […] BV2 cells assessed as reduction in cell viability up to 80 uM after 24 hrs by MTT assay. The class given is cell-based. As to conditions: bv-2, 24 h. Put shortly: (§1)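 BV2 cells (1 × 10^5 cells/well) exposed to compound for 24 h, at concentrations up to 80 μM. MTT added to 0.5 mg/mL final for 3 h. Formazan dissolved in acidic 2-propanol and read at 540 nm. Untreated cells set as 100% viability.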
In general terms: Tetrazolium assays rely on reduction of a dye to a coloured formazan, in cell work by metabolically active cells.

For data set [2], the system named is BV-2. Put plainly: Antiinflammatory activity in […] BV2 cells assessed as inhibition of LPS-induced NO production preincubated for 3 hrs followed by LPS stimulation measured after 24 hrs by Griess assay. Format: functional, cell-based. The essentials: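 BV2 cells pretreated with compound for 3 h, then LPS (1 μg/mL) for 24 h. Nitrite in conditioned medium taken as NO indicator. Supernatant mixed 1:1 with Griess reagent (0.1% N-(1-naphthyl)ethylenediamine, 1% sulfanilamide in 5% phosphoric acid), 10 min at room temperature. A540 read. Concentration from a sodium nitrite standard curve made in phenol red-free DMEM. IC50 reported.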

The test system of data set [3] is BV-2. Put plainly: Cytotoxicity against […] BV2 cells assessed as reduction in cell viability up to 40 uM after 24 hrs by MTT assay. The class given is cell-based. As to conditions: bv-2, 24 h. Put shortly: as §1
Data set [4] concerns BV-2. Nature of the data set: Antiinflammatory activity in […] BV2 cells assessed as inhibition of LPS-induced PGE2 production preincubated for 3 hrs followed by LPS stimulation measured after 24 hrs by ELISA. The class given is functional, cell-based. Put shortly:
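Pretreatment of BV2 cells with compound for 3 h, then LPS (1 μg/mL) stimulation for 24 h. PGE2 in culture medium measured by ELISA/enzyme immunoassay kit.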

Data set [5] concerns BV-2. Nature of the data set: Inhibition of iNOS protein expression level in LPS-induced […] BV2 cells preincubated for 3 hrs followed by LPS stimulation measured after 24 hrs by Western blot analysis. The class given is functional, cell-based. The essentials: (§2)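 BV2 cells pretreated 3 h with compound, then LPS (1 μg/mL) for 24 h. Cells lysed in 20 mM Tris-HCl pH 7.4 with protease inhibitors. Protein quantified by Lowry. Equal protein run on 7.5% and 12% SDS-PAGE, transferred to nitrocellulose and probed with anti-iNOS, anti-COX-2 and anti-actin antibodies, ECL detection.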
On the technique in general: Immunoblotting shows a protein as a band on a membrane.

For data set [6], the system named is BV-2. Nature of the data set: Inhibition of COX2 protein expression level in LPS-induced […] BV2 cells preincubated for 3 hrs followed by LPS stimulation measured after 24 hrs by Western blot analysis. Format: functional, cell-based. The essentials:
as §2

Data set [7] deals with BV-2. Nature of the data set: Antiinflammatory activity in LPS-induced […] BV2 cells assessed as inhibition of IL-1beta mRNA expression level preincubated for 3 hrs followed by LPS stimulation measured after 6 hrs by qRT-PCR analysis. The class given is functional, cell-based. The essentials:
(§3)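 BV2 microglia in DMEM with 10% heat-inactivated FBS, penicillin/streptomycin and 2 mM L-glutamine, 37 °C, 5% CO2. Cells incubated with compound for 3 h, then LPS (1 μg/mL) for 6 h. Il1b, Il6 and Tnf mRNA measured by RT-qPCR with GAPDH as endogenous control. Relative expression by comparative Ct (2−ΔΔCt). Mean of three independent experiments.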

Data set [8] relates to BV-2. Nature of the data set: Antiinflammatory activity in LPS-induced […] BV2 cells assessed as inhibition of IL-6 mRNA expression level preincubated for 3 hrs followed by LPS stimulation measured after 6 hrs by qRT-PCR analysis. The class given is functional, cell-based. Put shortly: as §3
The test system of data set [9] is BV-2. Nature of the data set: Antiinflammatory activity in LPS-induced mouse BV2 cells assessed as inhibition of TNF-alpha mRNA expression level preincubated for 3 hrs followed by LPS stimulation measured after 6 hrs by qRT-PCR analysis.

Active and inactive are the calls of the source. The rule behind the calls is not given here.

In general, IC50 refers to the point on the concentration scale where inhibition reaches its midpoint.

With `CCCCCCCC[C@H](O)c1cc(OC)c(CO)c(=O)o1`, the values for the Activity result in the data set with BV-2 [1] and with BV-2 [3] were “Toxic” and “Non-Toxic”, respectively. The IC50 with BV-2 [2] (Mus musculus) worked out at 15 µM. Also, the inhibition entry in the data set on BV-2 [4], with BV-2 [5], in the data set on BV-2 [6], in the data set with BV-2 [7], in the data set on BV-2 [8] and in the data set on BV-2 [9] was “Dose-dependent effect” throughout.
Consider `COc1cc([C@@H](O)CCCCCC[C@@H](C)O)oc(=O)c1CO`, for which the inhibition result in the data set on BV-2 [2] was “inactive”.

Values taken from ChEMBL document CHEMBL4251717, “Bioactive α-Pyrone Derivatives from the Endolichenic Fungus Dothideomycetes sp. EL003334” (J Nat Prod, 2018).
